One data set deals with COLO 205. The data set can be described thus: Cytotoxicity against human COLO205 cells after 24 hrs by MTT assay. The format is functional. The settings on record: COLO 205, 24 h. In outline: (§1)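 Cells kept at 37 °C in humidified 5% CO2 and seeded at 5 × 10³ cells/well the day before. They were PBS-washed, given fresh medium, then exposed to test compounds (0.1–100 µM) for 24 h. MTT (5 mg/mL in PBS) was then added for 4 h at 37 °C. Formazan was dissolved in DMSO and OD read at 570 nm. Each concentration was run in three experiments, three replicates each.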
Background: Tetrazolium assays rely on reduction of a dye to a coloured formazan, in cell work by metabolically active cells.

In the next data set the test system is MCF7. The data set can be described thus: Cytotoxicity against human MCF7 cells after 24 hrs by MTT assay. The format is functional. The settings on record: MCF7, 24 h. In outline: as §1
Data set [1] addresses 5-lipoxygenase (Solanum tuberosum). Description: Inhibition of 5-lipoxygenase.
For another data set, the system named is HaCaT. Description: Cytotoxicity against human HaCaT cells at up to 100 uM after 24 hrs by MTT assay. It counts as cell-based. Put shortly:
as §1

The results in this text go back to ChEMBL document CHEMBL1212887, “Design, synthesis, and biological evaluation of prenylated chalcones as 5-LOX inhibitors” (Bioorg Med Chem, 2010).

Each structure is given as a SMILES string. pIC50: −log10 of the molar value. Bounds are passed on as bounds.

For the compound `COc1cccc(/C=C/C(=O)c2ccc(OCC=C(C)C)cc2O)c1OC`, the concentration for 50% growth inhibition (GI50) in the data set on COLO 205 and in the data set with MCF7 was > 100 µM each time. In addition, the pIC50 in data set [1] was < 4.00.
Consider `COc1ccc(/C=C/C(=O)c2ccc(OCC=C(C)C)cc2O)c(OC)c1OC`, for which the 50% growth inhibitory concentration (GI50) with COLO 205 and in the data set with MCF7 was > 100 µM throughout. The pIC50 in data set [1] is < 4.00.
On to `COc1ccc(/C=C/C(=O)c2ccc(OCC=C(C)C)cc2O)cc1OC`, for which the GI50 in the data set with COLO 205 and in the data set on MCF7 was > 100 µM in each case. The pIC50 in data set [1] was < 4.00.
As for `COc1cc(/C=C/C(=O)c2ccc(OCC=C(C)C)cc2O)cc(OC)c1OC`, the values for the GI50 with COLO 205 and in the data set with MCF7 were 96 µM and 81 µM, respectively. Further, the negative-log IC50 (pIC50) in data set [1] is < 4.00.
Consider `COc1ccc(/C=C/C(=O)c2ccc(OCC=C(C)C)cc2OCC=C(C)C)cc1`, for which the figures for the GI50 in the data set with COLO 205 and with MCF7 were 97 µM and 67.5 µM, respectively.
The like results for `COc1cccc(/C=C/C(=O)c2ccc(OCC=C(C)C)cc2OCC=C(C)C)c1OC` were, in that order, 99 µM and 73 µM.
Take `COc1ccc(/C=C/C(=O)c2ccc(OCC=C(C)C)cc2OCC=C(C)C)c(OC)c1OC`: the GI50 in the data set with COLO 205 is > 100 µM; with MCF7, 92 µM. The same compound showed a negative logarithm of the IC50 (pIC50) in data set [1] of 4.31.
For `COc1ccc(/C=C/C(=O)c2ccc(OCC=C(C)C)cc2OCC=C(C)C)cc1OC`, the figures for the concentration for 50% growth inhibition (GI50) with COLO 205 and with MCF7 were 90 µM and 66.5 µM, respectively. In addition, in data set [1], the negative-log IC50 (pIC50) is 5.05.
Turning to `COc1cc(/C=C/C(=O)c2ccc(OCC=C(C)C)cc2OCC=C(C)C)cc(OC)c1OC`, the GI50 in the data set with COLO 205 was determined as 78 µM; with MCF7 it was 9 µM. Also, the pIC50 in data set [1] was 5.40. Also, in the data set with HaCaT, the Activity entry is on record as “Non-toxic”.
For `COc1ccc(/C=C/C(=O)c2ccc(OCC=C(C)C)cc2O)cc1`, the figures for the 50% growth inhibitory concentration (GI50) with COLO 205 and in the data set on MCF7 were > 100 µM and 97.5 µM, respectively. Further, the pIC50 in data set [1] is < 4.00.

One may read the GI50 as the concentration at which growth is held to half of that of the control. A lower GI50 goes with more potent growth inhibition. A word on the pIC50: it is the IC50 on a negative log10 scale, so that one unit is a factor of ten.
